# How the values were obtained:
# Type in all cases: functional
# [1] = tested on: HL-60(TB); assay: Cytotoxicity against human HL-60(TB) cells assessed as growth inhibition at 10 uM after 48 hrs by sulphorhodamine B assay; conditions: HL-60, 48 h, read-out: GI
# Outline: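 NCI-60 one-dose primary screen run to the Drug Evaluation Branch protocol. Cells are exposed to a single 10 µM concentration for 48 h continuously, and growth is read by SRB protein assay. Data are reported as percent growth of treated cells, expressed as % growth inhibition.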
# [2] = tested on: RXF 393; assay: Cytotoxicity against human RXF393 cells assessed as growth inhibition at 10 uM after 48 hrs by sulphorhodamine B assay; conditions: RXF 393, 48 h, read-out: GI
# Outline: (§1)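 NCI-60 one-dose screen per the NCI Drug Evaluation Branch protocol. Cells given a single 10 µM concentration with 48 h continuous exposure. Growth estimated by sulphorhodamine B protein assay. Result expressed as percentage growth inhibition relative to untreated growth.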
# [3] = tested on: SK-MEL-2; assay: Cytotoxicity against human SK-MEL-2 cells assessed as growth inhibition at 10 uM after 48 hrs by sulphorhodamine B assay; conditions: SK-MEL-2, 48 h, read-out: GI; outline: as §1
# [4] = tested on: MDA-MB-435; assay: Cytotoxicity against human MDA-MB-435 cells assessed as growth inhibition at 10 uM after 48 hrs by sulphorhodamine B assay; conditions: MDA-MB-435, 48 h, read-out: GI; outline: as §1
# [5] = tested on: Hs-578T; assay: Cytotoxicity against human Hs578T cells assessed as growth inhibition at 10 uM after 48 hrs by sulphorhodamine B assay; conditions: read-out: GI; outline: as §1
# [6] = tested on: NCI-H23; assay: Cytotoxicity against human NCI-H23 cells assessed as growth inhibition at 10 uM after 48 hrs by sulphorhodamine B assay; conditions: NCI-H23, 48 h, read-out: GI; outline: as §1
# [7] = tested on: MOLT-4; assay: Cytotoxicity against human MOLT4 cells assessed as growth inhibition at 10 uM after 48 hrs by sulphorhodamine B assay; conditions: MOLT-4, 48 h, read-out: GI; outline: as §1
# [8] = tested on: HOP-92; assay: Cytotoxicity against human HOP92 cells assessed as growth inhibition at 10 uM after 48 hrs by sulphorhodamine B assay; conditions: HOP-92, 48 h, read-out: GI; outline: as §1
# [9] = tested on: SNB-19; assay: Cytotoxicity against human SNB19 cells assessed as growth inhibition at 10 uM after 48 hrs by sulphorhodamine B assay; conditions: SNB-19, 48 h, read-out: GI; outline: as §1
# [10] = tested on: SR; assay: Cytotoxicity against human SR cells assessed as growth inhibition at 10 uM after 48 hrs by sulphorhodamine B assay; conditions: read-out: GI; outline: as §1
# [11] = tested on: HCT-116; assay: Cytotoxicity against human HCT116 cells assessed as growth inhibition at 10 uM after 48 hrs by sulphorhodamine B assay; conditions: HCT-116, 48 h, read-out: GI; outline: as §1
# [12] = tested on: HT-29; assay: Cytotoxicity against human HT-29 cells assessed as growth inhibition at 10 uM after 48 hrs by sulphorhodamine B assay; conditions: HT-29, 48 h, read-out: GI; outline: as §1
# [13] = tested on: MDA-MB-468; assay: Cytotoxicity against human MDA-MB-468 cells assessed as growth inhibition at 10 uM after 48 hrs by sulphorhodamine B assay; conditions: MDA-MB-468, 48 h, read-out: GI; outline: as §1
# [14] = tested on: LOX IMVI; assay: Cytotoxicity against human LOXIMVI cells assessed as growth inhibition at 10 uM after 48 hrs by sulphorhodamine B assay; conditions: read-out: GI; outline: as §1
# [15] = tested on: RPMI-8226; assay: Cytotoxicity against human RPMI8226 cells assessed as growth inhibition at 10 uM after 48 hrs by sulphorhodamine B assay; conditions: RPMI-8226, 48 h, read-out: GI; outline: as §1
# [16] = tested on: U-251; assay: Cytotoxicity against human U251 cells assessed as growth inhibition at 10 uM after 48 hrs by sulphorhodamine B assay; conditions: U-251, 48 h, read-out: GI; outline: as §1
# [17] = tested on: CCRF-CEM; assay: Cytotoxicity against human CCRF-CEM cells assessed as growth inhibition at 10 uM after 48 hrs by sulphorhodamine B assay; conditions: read-out: GI; outline: as §1
# [18] = tested on: SF-295; assay: Cytotoxicity against human SF295 cells assessed as growth inhibition at 10 uM after 48 hrs by sulphorhodamine B assay; conditions: SF-295, 48 h, read-out: GI; outline: as §1
# [19] = tested on: SK-MEL-5; assay: Cytotoxicity against human SK-MEL-5 cells assessed as growth inhibition at 10 uM after 48 hrs by sulphorhodamine B assay; conditions: SK-MEL-5, 48 h, read-out: GI; outline: as §1
# [20] = tested on: UO-31; assay: Cytotoxicity against human UO31 cells assessed as growth inhibition at 10 uM after 48 hrs by sulphorhodamine B assay; conditions: UO-31, 48 h, read-out: GI; outline: as §1
# [21] = tested on: SNB-75; assay: Cytotoxicity against human SNB75 cells assessed as growth inhibition at 10 uM after 48 hrs by sulphorhodamine B assay; conditions: SNB-75, 48 h, read-out: GI; outline: as §1
# [22] = Cytotoxicity against human EKVX cells assessed as growth inhibition at 10 uM after 48 hrs by sulphorhodamine B assay; conditions: read-out: GI; outline: as §1
# [23] = tested on: A498; assay: Cytotoxicity against human A498 cells assessed as growth inhibition at 10 uM after 48 hrs by sulphorhodamine B assay; conditions: A498, 48 h, read-out: GI; outline: as §1
# [24] = tested on: OVCAR-5; assay: Cytotoxicity against human OVCAR5 cells assessed as growth inhibition at 10 uM after 48 hrs by sulphorhodamine B assay; conditions: OVCAR-5, 48 h, read-out: GI; outline: as §1
# [25] = tested on: HCT-15; assay: Cytotoxicity against human HCT15 cells assessed as growth inhibition at 10 uM after 48 hrs by sulphorhodamine B assay; conditions: HCT-15, 48 h, read-out: GI; outline: as §1
# [26] = tested on: M14; assay: Cytotoxicity against human M14 cells assessed as growth inhibition at 10 uM after 48 hrs by sulphorhodamine B assay; conditions: M14, 48 h, read-out: GI; outline: as §1
# [27] = tested on: OVCAR-4; assay: Cytotoxicity against human OVCAR4 cells assessed as growth inhibition at 10 uM after 48 hrs by sulphorhodamine B assay; conditions: OVCAR-4, 48 h, read-out: GI; outline: as §1
# [28] = tested on: CAKI-1; assay: Cytotoxicity against human Caki1 cells assessed as growth inhibition at 10 uM after 48 hrs by sulphorhodamine B assay; conditions: CAKI-1, 48 h, read-out: GI; outline: as §1
# [29] = tested on: MCF7; assay: Cytotoxicity against human MCF7 cells assessed as growth inhibition at 10 uM after 48 hrs by sulphorhodamine B assay; conditions: MCF7, 48 h, read-out: GI; outline: as §1
# [30] = tested on: UACC-62; assay: Cytotoxicity against human UACC62 cells assessed as growth inhibition at 10 uM after 48 hrs by sulphorhodamine B assay; conditions: UACC-62, 48 h, read-out: GI; outline: as §1
# [31] = tested on: NCI-H522; assay: Cytotoxicity against human NCI-H522 cells assessed as growth inhibition at 10 uM after 48 hrs by sulphorhodamine B assay; conditions: NCI-H522, 48 h, read-out: GI; outline: as §1
# [32] = tested on: DU-145; assay: Cytotoxicity against human DU145 cells assessed as growth inhibition at 10 uM after 48 hrs by sulphorhodamine B assay; conditions: DU-145, 48 h, read-out: GI; outline: as §1
# [33] = tested on: PC-3; assay: Cytotoxicity against human PC3 cells assessed as growth inhibition at 10 uM after 48 hrs by sulphorhodamine B assay; conditions: PC-3, 48 h, read-out: GI; outline: as §1
# [34] = tested on: IGROV-1; assay: Cytotoxicity against human IGROV1 cells assessed as growth inhibition at 10 uM after 48 hrs by sulphorhodamine B assay; conditions: IGROV-1, 48 h, read-out: GI; outline: as §1
# [35] = tested on: ACHN; assay: Cytotoxicity against human ACHN cells assessed as growth inhibition at 10 uM after 48 hrs by sulphorhodamine B assay; conditions: read-out: GI; outline: as §1
# [36] = tested on: K562; assay: Cytotoxicity against human K562 cells assessed as growth inhibition at 10 uM after 48 hrs by sulphorhodamine B assay; conditions: K562, 48 h, read-out: GI; outline: as §1
# [37] = tested on: SF-268; assay: Cytotoxicity against human SF268 cells assessed as growth inhibition at 10 uM after 48 hrs by sulphorhodamine B assay; conditions: SF-268, 48 h, read-out: GI; outline: as §1
# [38] = tested on: A549; assay: Cytotoxicity against human A549 cells assessed as growth inhibition at 10 uM after 48 hrs by sulphorhodamine B assay; conditions: A549, 48 h, read-out: GI; outline: as §1
# [39] = tested on: NCI/ADR-RES; assay: Cytotoxicity against human NCI/ADR-RES cells assessed as growth inhibition at 10 uM after 48 hrs by sulphorhodamine B assay; conditions: read-out: GI; outline: as §1
# [40] = tested on: SK-OV-3; assay: Cytotoxicity against human SKOV3 cells assessed as growth inhibition at 10 uM after 48 hrs by sulphorhodamine B assay; conditions: SK-OV-3, 48 h, read-out: GI; outline: as §1
# [41] = tested on: T47D; assay: Cytotoxicity against human T47D cells assessed as growth inhibition at 10 uM after 48 hrs by sulphorhodamine B assay; conditions: read-out: GI; outline: as §1
smiles,measurement,setting,value
COc1ccc(-c2c(C#N)c(N)nc3c2CCCC3C)cc1 (stereo unspecified),inhibition of growth at 10 µM,[1],11.7%
same,inhibition of growth at 10 µM,[2],11.1%
same,inhibition of growth at 10 µM,[3],< 10%
same,inhibition of growth at 10 µM,[4],< 10%
same,inhibition of growth at 10 µM,[5],< 10%
same,inhibition of growth at 10 µM,[6],11%
same,inhibition of growth at 10 µM,[7],21.3%
same,inhibition of growth at 10 µM,[8],20%
same,inhibition of growth at 10 µM,[9],11%
same,inhibition of growth at 10 µM,[10],36.6%
same,inhibition of growth at 10 µM,[11],15.7%
same,inhibition of growth at 10 µM,[12],< 10%
same,inhibition of growth at 10 µM,[13],15.2%
same,inhibition of growth at 10 µM,[14],12.3%
same,inhibition of growth at 10 µM,[15],34.1%
same,inhibition of growth at 10 µM,[16],20%
same,inhibition of growth at 10 µM,[17],16.3%
same,inhibition of growth at 10 µM,[18],< 10%
same,inhibition of growth at 10 µM,[19],14.5%
same,inhibition of growth at 10 µM,[20],< 10%
same,inhibition of growth at 10 µM,[21],25.3%
same,inhibition of growth at 10 µM,[22],< 10%
same,inhibition of growth at 10 µM,[23],< 10%
same,inhibition of growth at 10 µM,[24],< 10%
same,inhibition of growth at 10 µM,[25],25.3%
same,inhibition of growth at 10 µM,[26],< 10%
same,inhibition of growth at 10 µM,[27],17.2%
same,inhibition of growth at 10 µM,[28],< 10%
same,inhibition of growth at 10 µM,[29],10%
same,inhibition of growth at 10 µM,[30],20%
same,inhibition of growth at 10 µM,[31],14.6%
same,inhibition of growth at 10 µM,[32],< 10%
same,inhibition of growth at 10 µM,[33],16.2%
same,inhibition of growth at 10 µM,[34],< 10%
same,inhibition of growth at 10 µM,[35],< 10%
same,inhibition of growth at 10 µM,[36],28.4%
same,inhibition of growth at 10 µM,[37],< 10%
same,inhibition of growth at 10 µM,[38],15.7%
same,inhibition of growth at 10 µM,[39],24.1%
same,inhibition of growth at 10 µM,[40],< 10%
same,inhibition of growth at 10 µM,[41],41%

# — ChEMBL document CHEMBL2375313, “Synthesis, in vitro antitumor evaluation and DNA-binding study of novel tetrahydroquinolines and some derived tricyclic and tetracyclic ring systems” (Eur J Med Chem, 2013)
